# Assay outcomes deposited in PubChem by Johns Hopkins Ion Channel Center.
# This is a sample that favours compounds with a hit; in the whole collection about 3.7% have one here.
# KCNK9 block: inhibitors of human KCNK9 two-pore domain potassium channel. Q9NPC2. 310,000 compounds, 1.2% hits. HEK293 KCNK9, FluxOR thallium flux fluorescence; active compounds read low. B-score at 10 µM;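 active means ratio B-score over 3 SD below the library mean, with starting fluorescence within 5 SD of its mean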;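 further: negative B-score means less thallium flux so channel inhibition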
# hERG rescue: hERG (human) protection from proarrhythmic block; Q12809; CHO-hERG, FluxOR thallium flux, dofetilide IC70 present; activation (rescue from dofetilide block), less the hit threshold, % at 10 µM; 310,000 compounds, 0.51% hits; AID 1511;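 active means activation above the mean of controls blocked by dofetilide plus 5 SD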;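 further: thallium influx through hERG after potassium depolarization seen as dye fluorescence rise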
# KCNQ1 inh: inhibitors of human KCNQ1 potassium channel; CHO-K1 KCNQ1, FluxOR thallium flux fluorescence; active compounds read high; P51787; B-score at 10 µM; 310,000 compounds, 1.3% hits;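 active means compounds whose thallium flux B-score, printed positive for inhibition, exceeds three library SD while starting fluorescence stays within three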;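 further: channel opened by potassium depolarization with thallium stimulus after 20 min compound exposure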
# KCNQ1 act: potentiates or activates the human KCNQ1 potassium channel; P51787; CHO-K1 KCNQ1, thallium flux FluxOR fluorescence; active compounds read high; B-score at 10 µM; 310,000 compounds, 0.35% hits;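 active means fluorescence ratio B-score, a plate-corrected score, at least three library SD, with initial intensity B-score within 5 SD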
#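 Assay system: CHO-K1 cells stably expressing KCNQ1; Medium: assay buffer with matched DMSO; Also added: K+/Tl+ depolarizing stimulus; Dosing: single dose; Timing: dye 90 min, compound 20 min, room temperature; Measured by: kinetic FluxOR thallium fluorescence, 10-s 1-Hz baseline, 110-s post-stimulus read; Read-out: peak-minus-minimum fluorescence over initial fluorescence, negative-control normalized, B-scored.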
# KCNK3 inh: human KCNK3 channel inhibition, primary screen; 340,000 compounds, 0.84% hits; CHO-KCNK3 thallium flux, FluxOR fluorescence; active compounds read low; B-score at 10 µM;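 active means B-score under library mean minus 4 SD, starting fluorescence ratio at most library mean plus 5 SD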;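 further: more negative B-score means stronger inhibition of thallium flux through KCNK3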
# Target sequence (O14649 whole entry, looked up): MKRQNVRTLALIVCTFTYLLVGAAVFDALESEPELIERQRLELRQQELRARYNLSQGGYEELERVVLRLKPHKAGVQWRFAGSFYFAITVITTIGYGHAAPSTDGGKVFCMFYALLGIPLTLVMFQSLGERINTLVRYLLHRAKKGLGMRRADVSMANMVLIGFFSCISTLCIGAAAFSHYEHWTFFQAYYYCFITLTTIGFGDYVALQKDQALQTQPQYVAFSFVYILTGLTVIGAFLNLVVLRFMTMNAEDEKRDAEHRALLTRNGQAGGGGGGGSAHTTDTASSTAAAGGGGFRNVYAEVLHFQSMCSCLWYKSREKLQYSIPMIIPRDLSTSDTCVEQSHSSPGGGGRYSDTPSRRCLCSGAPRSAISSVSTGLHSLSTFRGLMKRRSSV
# Kir21 inh: inhibitors of mouse Kir2.1 inward-rectifier potassium channel; B-score at 10 µM; HEK293-Kir2.1, FluxOR thallium flux fluorescence; active compounds read low; 310,000 compounds, 0.85% hits; AID 1672;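 active means fluorescence ratio B-score at or below minus 3 SD of library scores, with starting-brightness B-score within 2 SD, cut at about -4.2 in these data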;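 further: channel flux triggered by added potassium and thallium sulfate stimulus; B-score of peak minus minimum fluorescence over baseline after thallium stimulus; more negative B-score means stronger Kir2.1 block with less thallium influx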
# KCNK9 inh conf: human KCNK9 inhibitor confirmation; shares compounds with KCNK9 block; HEK293 KCNK9 cells, FluxOR thallium flux fluorescence; inhibition, % at 10 µM; 4,900 compounds, 43% hits; AID 492992;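 active means thallium signal inhibited by more than 5 SD of the compound-free buffer control wells, on both duplicate plates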;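 further: 0% = assay buffer control wells without compound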
# Kir21 sel: tests whether KCNK9 modulators also affect mouse Kir2.1; shares compounds with KCNK9 block; Kir2.1 cells, FluxOR thallium flux fluorescence; inhibition, % at 10 µM; 4,900 compounds, 4% hits;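 active means thallium signal drop more than 5 SD beyond the mean of the no-compound control wells, seen in both duplicate plates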;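 further: signal is fluorescence rise after thallium addition divided by baseline fluorescence; plate controls were assay buffer only for no effect and full block by chlorpromazine control for full effect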
# KCNK9 uninduced: second counter-screen for KCNK9 modulators: effect in non-induced cells; shares compounds with KCNK9 block; non-induced KCNK9-HEK293, FluxOR thallium flux; inhibition, % at 10 µM; 4,900 compounds, 40% hits;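 active means thallium signal drop beyond 5 SD of the untreated control mean, on both duplicate plates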;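 further: plate controls were buffer only IC0 wells for no effect and SID17386958 at its maximal inhibitory level for full effect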
# * marks the source's active call; other numbers are inactive results; i = inactive; . = no result given.
SMILES,KCNK9 block,hERG rescue,KCNQ1 inh,KCNQ1 act,KCNK3 inh,Kir21 inh,KCNK9 inh conf,Kir21 sel,KCNK9 uninduced
O=C(Nc1ccccc1N1CCOCC1)c1cccc(F)c1,i,-21.0,i,i,i,0.6,.,.,.
Cc1ccccc1OCCC(=O)OCC(=O)N1c2ccccc2NC(=O)C1(C)C,i,-6.2,i,i,i,-0.23,.,.,.
COc1ccc(NC(=O)CCCc2nnc3n(C)c(=O)c4sccc4n23)cc1,i,-4.2,i,i,i,0.55,.,.,.
CC(C)(C)c1ccc(-c2nc(C#N)c(N3CCC(C(N)=O)CC3)o2)cc1,i,-10.7,i,i,i,-0.71,.,.,.
O=C(OCc1cc(=O)n2cc(Br)ccc2n1)c1ccc(Cl)c(S(=O)(=O)NCc2ccccc2)c1,-10.9*,-9.5,i,i,i,1.72,i,i,i
O=C(Cc1ccc(Cl)c(Cl)c1)Nc1ccccc1N1CCCC1,i,-0.8,i,i,i,-0.2,.,.,.
O=C(COc1ccccc1)Nc1c2c(nn1-c1ccccc1)CS(=O)C2 (stereo not given),i,-7.5,i,i,i,-0.51,.,.,.
COC(=O)CSc1nc(SCc2ccccc2Cl)nc2c1CCCC2,i,-4.3,i,i,i,0.13,i,i,i
O=C(OCC#CCSc1nnc(-c2ccc(Br)cc2)o1)c1cccs1,-11.9*,-8.8,i,i,i,-0.91,i,i,40.0%*
Cc1cc(OCc2ccc(F)cc2)nc(-c2ccccc2O)n1,-10.2*,-3.6,i,i,i,-0.28,66.5%*,i,37.0%*
Cc1ccc(Nc2nc(N)nc(COC(=O)C3=COCCO3)n2)cc1,.,.,.,.,i,.,.,.,.
COc1cccc(/C=C2\CCCCC2=O)c1,i,-8.7,i,i,i,-0.04,.,.,.
CCCCCCC(=O)N1CCCC(c2nc(-c3cccc(OC)c3)no2)C1 (stereo not given),i,-15.2,i,i,i,-1.65,i,i,i
CCOC(=O)c1cc(-c2ccc(OC)cc2F)nc2c1c(C)nn2CCC#N,-10.6*,-8.4,6*,i,i,2.04,53.5%*,i,33.5%*
Oc1[nH]c2ccccc2c1N=NC(=S)N1CCOCC1,-12.7*,-20.7,i,i,i,1.46,54.5%*,i,45.0%*
COc1cccc(OC)c1OCCCCc1c(C)n[nH]c1C,i,0.9,i,i,i,-1.66,.,.,.
Cc1sc2nc(CSC(C)C(=O)NC3(C#N)CCCCC3)[nH]c(=O)c2c1C (stereo not given),.,.,.,.,i,.,.,.,.
Nc1c(Cl)cc(C2=NCCn3nc4cc(C(F)(F)F)ccc4c32)cc1Cl,-13.1*,-5.4,i,8*,i,0.51,58.5%*,i,i
COc1nc(Nc2cccc([N+](=O)[O-])c2)nc(OC)n1,i,-6.5,i,i,i,1.48,.,.,.
O=C(COC(=O)c1ccc(Cl)c(S(=O)(=O)N2CCOCC2)c1)NCc1ccco1,i,-8.7,i,i,i,-0.01,.,.,.
Cc1cc(C)cc(OCC(=O)NC2CCCc3ccccc32)c1 (stereo not given),i,-7.6,i,i,i,-0.07,.,.,.
O=C(c1ccc(-c2cccc(C(F)(F)F)c2)o1)N1CCN(c2ccccc2O)CC1,-8.52*,-16.2,i,i,i,1.14,49.5%*,i,i
CCOC(=O)c1ccc(N2CCCCC2)c(NS(=O)(=O)c2cccc(C(F)(F)F)c2)c1,-11.3*,-6.0,i,i,i,0.53,56.5%*,i,34.5%*
CC(OC(=O)CCN=C1NS(=O)(=O)c2ccccc21)C(=O)N(C)C1CCCCC1 (stereo not given),i,-12.5,i,i,i,1.23,.,.,.
